pIC50: −log10 of the molar value. Like-named read-outs stand apart in the source and are kept apart here.
How the values were obtained:
[1] = molecular target: T1, recombinant human MMP-7 catalytic domain (Homo sapiens, UniProt P09237); experiment: Recombinant MMP fluorescent assay, MMP-7; type: biochemical
T1 sequence (P09237 95-267): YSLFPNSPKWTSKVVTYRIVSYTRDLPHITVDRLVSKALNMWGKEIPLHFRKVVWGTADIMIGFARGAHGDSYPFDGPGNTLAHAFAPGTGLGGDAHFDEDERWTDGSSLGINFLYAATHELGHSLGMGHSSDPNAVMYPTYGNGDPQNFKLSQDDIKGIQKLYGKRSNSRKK
Summary of the method: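 Kit-based fluorogenic substrate assay. Test compound was dissolved in DMSO, with 0.005% final DMSO in buffer (50 mM HEPES, 10 mM CaCl2, 0.05% Brij-35, pH 7.5). Substrate was added to start the reaction. Fluorescence (ex 335/em 405 nm) was read every 60 s for 30 min, with 1 s shaking between reads. Rates came from linear kinetic regions; IC50 from activity versus log[inhibitor]. o-Phenanthroline confirmed MMP-dependent cleavage.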

[2] = molecular target: recombinant human MMP-8 catalytic domain (Homo sapiens, UniProt P22894); experiment: Recombinant MMP fluorescent assay, MMP-8; type: biochemical; conditions: read-out: IC50 MMP-8; 1 hour preincubation at 37°C
recombinant human MMP-8 catalytic domain, sequence (P22894 100-262 limits assumed): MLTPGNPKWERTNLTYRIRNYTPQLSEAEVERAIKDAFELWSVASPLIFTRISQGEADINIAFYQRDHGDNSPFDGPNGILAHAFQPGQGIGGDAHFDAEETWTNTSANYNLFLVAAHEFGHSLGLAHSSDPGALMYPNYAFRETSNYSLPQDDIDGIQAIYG

[3] = system: isolated stunned rat hearts; experiment: Langendorff isolated perfused rat heart, stunning; conditions: for Improvement in RPP versus controls: at 30-minute reperfusion; for Coronary flow rates versus controls: during reperfusion; for cTnI release versus controls: after ischemia
[4] = molecular target: recombinant human MMP-9 catalytic domain (Homo sapiens, UniProt P14780); experiment: Recombinant MMP fluorescent assay, MMP-9; type: biochemical; conditions: read-out: IC50 MMP-9; 1 hour preincubation at 37°C
recombinant human MMP-9 catalytic domain, sequence (P14780 107-444 limits assumed): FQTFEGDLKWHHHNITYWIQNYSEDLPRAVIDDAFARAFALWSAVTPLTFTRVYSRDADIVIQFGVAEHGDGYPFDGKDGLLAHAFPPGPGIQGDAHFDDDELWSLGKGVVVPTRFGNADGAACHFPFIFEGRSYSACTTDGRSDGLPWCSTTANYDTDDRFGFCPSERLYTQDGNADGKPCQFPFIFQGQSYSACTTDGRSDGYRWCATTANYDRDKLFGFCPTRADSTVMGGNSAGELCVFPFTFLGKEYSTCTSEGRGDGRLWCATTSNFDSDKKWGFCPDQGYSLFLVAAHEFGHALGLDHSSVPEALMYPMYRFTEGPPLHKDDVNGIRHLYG

[5] = system: isolated infarcted rat hearts; experiment: Langendorff isolated perfused rat heart, infarction; conditions: 5 μM
[6] = molecular target: T2, recombinant human MMP-1 catalytic domain (Homo sapiens, UniProt P03956); experiment: Recombinant MMP fluorescent assay, MMP-1; type: biochemical; conditions: read-out: IC50 MMP-1; 1 hour preincubation at 37°C
T2 sequence (P03956 100-269 limits assumed): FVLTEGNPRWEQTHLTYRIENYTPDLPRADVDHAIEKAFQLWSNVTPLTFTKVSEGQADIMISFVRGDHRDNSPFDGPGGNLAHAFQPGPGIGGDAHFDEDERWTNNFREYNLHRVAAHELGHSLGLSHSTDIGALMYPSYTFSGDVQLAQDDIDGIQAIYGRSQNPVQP

[7] = molecular target: recombinant human MMP-13 catalytic domain (Homo sapiens, UniProt P45452); experiment: Recombinant MMP fluorescent assay, MMP-13; type: biochemical; conditions: read-out: IC50 MMP-13; 1 hour preincubation at 37°C
[8] = molecular target: recombinant human MMP-2 catalytic domain (Homo sapiens, UniProt P08253); experiment: Recombinant MMP fluorescent assay, MMP-2; type: biochemical; conditions: read-out: IC50 MMP-2; 1 hour preincubation at 37°C
recombinant human MMP-2 catalytic domain, sequence (P08253 110-446 limits assumed): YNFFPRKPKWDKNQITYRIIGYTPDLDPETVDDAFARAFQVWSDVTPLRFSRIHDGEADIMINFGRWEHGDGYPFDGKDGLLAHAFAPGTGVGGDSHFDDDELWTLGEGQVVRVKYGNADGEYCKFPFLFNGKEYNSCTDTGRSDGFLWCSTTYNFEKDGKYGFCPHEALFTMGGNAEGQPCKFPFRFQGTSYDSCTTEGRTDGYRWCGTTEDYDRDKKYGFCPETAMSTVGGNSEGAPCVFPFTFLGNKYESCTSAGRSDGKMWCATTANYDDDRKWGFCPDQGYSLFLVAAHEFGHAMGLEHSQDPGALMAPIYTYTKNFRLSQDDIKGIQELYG

[9] = molecular target: recombinant human MMP-12 catalytic domain (Homo sapiens, UniProt P39900); experiment: Recombinant MMP fluorescent assay, MMP-12; type: biochemical
recombinant human MMP-12 catalytic domain, sequence (P39900 106-263 limits assumed): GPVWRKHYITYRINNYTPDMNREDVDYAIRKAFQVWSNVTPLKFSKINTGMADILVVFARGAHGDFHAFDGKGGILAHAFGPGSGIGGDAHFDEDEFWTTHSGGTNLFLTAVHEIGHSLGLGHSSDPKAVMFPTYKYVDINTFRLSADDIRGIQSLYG

[10] = molecular target: recombinant human MMP-3 catalytic domain (Homo sapiens, UniProt P08254); experiment: Recombinant MMP fluorescent assay, MMP-3; type: biochemical; conditions: read-out: IC50 MMP-3; 1 hour preincubation at 37°C
recombinant human MMP-3 catalytic domain, sequence (P08254 100-272 limits assumed): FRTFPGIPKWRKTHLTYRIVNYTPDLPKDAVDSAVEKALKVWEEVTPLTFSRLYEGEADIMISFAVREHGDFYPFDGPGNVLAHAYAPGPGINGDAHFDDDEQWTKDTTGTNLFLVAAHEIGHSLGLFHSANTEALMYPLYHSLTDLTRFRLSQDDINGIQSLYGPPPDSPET

[11] = system: cocultured neonatal rat cardiac fibroblasts/myocytes; experiment: MTT cell viability assay; type: cell-based; conditions: 24 hours incubation
[12] = read-out: IC50 MMP-7, 1 hour preincubation at 37°C
[13] = read-out: IC50 MMP-12, 1 hour preincubation at 37°C

What does the source list for `O=C(NCc1ccc(-c2ccccc2)cc1)c1cccc(=O)n1O` [1,2-HOPO-2]?
pIC50 [1, 12]: < 4.30; pIC50 [2]: 7.07; Peak systolic pressure (PSP) ([3]; 5 μM, data not shown): significant rise in PSP; Reduction in myocardial edema versus controls ([3]; 5 μM, stunned hearts): ~ 10%; Collagen damage (opalation) ([3]; 5 μM, stunned hearts (20-minute GNFI), controls 1.49 ± 1.0): 1.45 ± 0.89 AFU; Improvement in RPP versus controls ([3]; 5 μM, stunned hearts): ~ 23%; Coronary flow rates versus controls ([3]; 5 μM, stunned hearts): higher coronary flow rates versus controls; Reduction in ventricular wet weight versus controls ([3]; 5 μM, stunned hearts, end of reperfusion): ~ 15%; Ventricular wet weight ([3]; 5 μM, stunned hearts, end of reperfusion, controls 820 ± 72): 700 ± 34 mg; Wet to dry weight ratio (edema) ([3]; 5 μM, stunned hearts, controls 5.4 ± 0.21): 4.9 ± 0.02; Reduction of muscle damage ([3]; abstract, troponin I): ~ 25%; Improvement in coronary flow rates ([3]; abstract, versus controls): ~ 22%; cTnI release versus controls ([3]; stunned hearts): significant reductions in cTnI release versus controls; pIC50 [4]: 4.57; Reduction of collagen degradation versus controls ([5]; 30-minute global ischemia (infarction), opalation): ~ 60%; Collagen degradation (opalation) ([5]; 30-minute global ischemia (infarction), controls 1.53 ± 0.66): 0.56 ± 0.29 AFU; Troponin I release ([5]; 30-minute global ischemia, data not shown): significantly reduced troponin I release; Coronary flow rates versus controls ([5]; conditions of infarction, data not shown): higher coronary flow rates versus controls; Improved recovery in RPP versus controls ([5]; infarcted hearts, at 30-minute reperfusion): ~ 17%; RPP in treated hearts ([5]; infarcted hearts, at 30-minute reperfusion, controls 28%): 45%; pIC50 [6]: < 4.30; pIC50 [7]: 5.39; pIC50 [8]: 6.04; pIC50 [9, 13]: 7.74; pIC50 [10]: 6.25; Concentration without compromise of cell viability (lack of cytotoxicity) ([11]; 0.01-1000 μM tested): < 10 µM

`COc1ccc(S(=O)(=O)N(Cc2cccnc2)[C@@H](C(=O)NO)C(C)C)cc1` [CGS27023A] was tested. Which pIC50 ([1]; IC50 MMP-7, 1 hour preincubation at 37°C) did it give?
Its pIC50 is 6.30.

What about the “Improvement in RPP versus controls” value ([3]; 5 μM, stunned hearts) of the same molecule?
The value was ~ 8%.

And the “Coronary flow rates versus controls” value ([3]; 5 μM, stunned hearts)?
The value was “did not improve coronary flow rates”.

What about the “cTnI release versus controls” value ([3]; stunned hearts) of the same molecule?
The value was “no significant changes in cTnI release”.

And the pIC50 ([9]; IC50 MMP-12, 1 hour preincubation at 37°C)?
The pIC50 was over 7.30.

What about the pIC50 ([9]; IC50 MMP-12, as stated in discussion text) of the same molecule?
Its pIC50 is at least 7.30.

With `CC(C)[C@H](NS(=O)(=O)c1ccc(-c2ccc(Br)cc2)cc1)C(=O)O` [PD166793, reference compound] as the molecule, how does the pIC50 [1, 12] read?
Its pIC50 is 5.52.

And the pIC50 [2]?
The pIC50 was over 7.30.

What about the “Improvement in RPP versus controls” value ([3]; 5 μM, stunned hearts) of the same molecule?
Its value is ~ 8%.

What about the “Coronary flow rates versus controls” value ([3]; 5 μM, stunned hearts) of the same molecule?
The value was “did not improve coronary flow rates”.

And the “cTnI release versus controls” value ([3]; stunned hearts)?
The value was “no significant changes in cTnI release”.

And the pIC50 [4]?
Its pIC50 is 5.52.

What about the pIC50 [9, 13] of the same molecule?
Its pIC50 is over 7.30.

And the “Concentration with loss of cell viability” value [11]?
Its value is “greater than 10 μM”.
